Experimental data taken from publication PMC7932028 (European journal of medicinal chemistry, 2020).
Values after ≈ are worked out from the molar mass of the structure shown.

System: S. aureus strain 29213
Test: Whole cell growth inhibition
Type: cell-based
Conditions: Staphylococcus aureus, 29213, 18 h, read-out: MIC (whole cell growth inhibition)
How it was run: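 Racemic test compounds were assayed against CLSI-standardized S. aureus cultures. Growth was scored by turbidity at 600 nm and by visual inspection. The MIC was taken as the lowest concentration with no growth after 18 h incubation. There were n = 2 independent assays, each with duplicate technical replicates, and values are given with SEM.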

MIC | SMILES
0.5 to 1 µg/mL (≈ 0.972 to 1.94 µM) | CCCC1c2cc(C)c(C)cc2C=NN1C(=O)/C=C/c1cc(Cc2cnc(N)nc2N)cc(OC)c1OC (racemic) [13b, (±)-(E)-3-(5-((2,4-Diaminopyrimidin-5-yl)methyl)-2,3-dimethoxyphenyl)-1-(6,7-dimethyl-1-propylphthalazin-2(1H)-yl) prop-2-en-1-one]
0.0625 to 0.25 µg/mL (≈ 0.128 to 0.514 µM) | CCCC1c2ccccc2C=NN1C(=O)/C=C/c1cc(Cc2cnc(N)nc2N)cc(OC)c1OC (stereo not drawn) [11a]
0.046 to 0.187 µg/mL (≈ 0.086 to 0.35 µM) | COc1cc(Cc2cnc(N)nc2N)cc(/C=C/C(=O)N2N=Cc3ccccc3C2c2ccc(C)cc2)c1OC (stereo not drawn) [11j]
